Assay outcomes from PubChem BioAssay.
SIRT5 inh: SIRT5 desuccinylase inhibitors, primary screen, biochemical, fluorescence imaging, single point, set 5. Purified SirT5, succinyl-peptide AMC, trypsin-coupled fluorescence. inhibition, % at 15 µM. 1.1% of 330,000 active; in the data active = inhibition above about 15%; inconclusive = no clear call, values can overlap the other calls
Target sequence (Q9NXA8 whole entry, looked up): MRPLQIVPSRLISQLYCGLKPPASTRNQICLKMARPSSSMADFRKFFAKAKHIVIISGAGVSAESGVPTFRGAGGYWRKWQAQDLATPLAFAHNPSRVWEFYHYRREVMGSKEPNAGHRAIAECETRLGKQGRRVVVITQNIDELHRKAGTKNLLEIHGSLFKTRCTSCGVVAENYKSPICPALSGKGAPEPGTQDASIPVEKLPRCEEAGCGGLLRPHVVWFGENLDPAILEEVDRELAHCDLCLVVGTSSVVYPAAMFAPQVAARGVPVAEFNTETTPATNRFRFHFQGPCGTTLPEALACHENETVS
E-selectin induc: E-selectin induction in HUVECs, primary screen, imaging, HUVEC, immunofluorescence imaging, single point | AID 686992, 2013 | activation, % at 7.58 µM | normalized: neutral wells 0, TNF-alpha wells 100 | 0.37% of 260,000 active;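 active = mean E-selectin-positive cell signal at least 10% of the positive control, reached in at least 60% of replicates, without over 20% cell loss; inconclusive = no rule given, readout overlaps actives, possibly toxicity-flagged; inactive = the rest, including those meeting only one limit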
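Material: HUVEC primary endothelial cells; Amount: 3,000 cells per well; Dosing: single concentration; Medium: EGM-2 growth medium on 0.1% gelatin-coated wells; Read-out basis: percent E-selectin-positive cells; Signal: immunofluorescence imaging; Control set: TNF-alpha, DMSO.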
DENV2 CPE: inhibitors of DENV2 cytopathic effect, primary screen, cell-based, plate reader, single concentration. DENV2-infected cells, cytopathic effect rescue. CPE inhibition, % at 9.99 µM. 1.7% of 350,000 active; in the data active = CPE inhibition above about 20%, passing the limit was not always enough; inconclusive = no clear call, values can overlap the other calls; tested in BHK-21 cells
A number is an active result; ! = a repeat was not active. Shown are actives, neighbours in structure and some others; about 2.9% of the full set was active somewhere.

`Cc1cccc(NC(=O)CN2CCN(C(=O)COc3cccc(Br)c3)CC2)c1C` gave SIRT5 inh inactive and DENV2 CPE inactive.
Cc1cc(C)cc(N2C(=O)NC(=O)/C(=C\C=C\c3ccco3)C2=O)c1 was read as SIRT5 inh inactive and DENV2 CPE inactive.
CC(=O)Nc1ccc(N=Cc2c(O)n(Cc3ccco3)c(=O)[nH]c2=O)cc1 was read as SIRT5 inh inactive and DENV2 CPE inactive.
For C[C@]12CCC3C(CC[C@H]4C[C@@H](O)CC[C@]34C)C1C[C@@H](O)[C@@H]2O (stereo not given in full) the results were E-selectin induc inactive and DENV2 CPE inactive.
`Cc1cc(C(=O)CS(=O)(=O)c2ccccc2)cc(C)c1OC(=O)N(C)C` gave SIRT5 inh inactive and DENV2 CPE inactive.
`c1ccc2c(N3CCNCC3)cccc2c1` gave SIRT5 inh inactive, E-selectin induc inactive and DENV2 CPE inactive.
CCCNC(=O)N1[C@H]2CC[C@@H]1C(C(=O)OC)=C(c1ccc(-c3ccccc3)c(F)c1)C2 was read as SIRT5 inh inactive, E-selectin induc inactive and DENV2 CPE inactive.
`O=C1NC(=S)NC(=O)C1=Cc1ccc(Br)s1` gave SIRT5 inh 24 and DENV2 CPE inactive.
`COc1ccc(CCN)cc1OC` gave DENV2 CPE inactive.
Screening COC(=O)[C@H]1[C@H](CO)[C@H]2Cn3c(ccc(-c4cccc(F)c4)c3=O)[C@@H]1N2Cc1ccncc1 returned SIRT5 inh inactive, E-selectin induc inactive and DENV2 CPE inactive.
Cc1ccc(OCCSC2=NN2c2cc(C)nc(N)n2)cc1 was read as SIRT5 inh 21 and DENV2 CPE inactive.
CN(C)C1CCc2[nH]c3c(F)cc(F)cc3c2C1 (stereo not given) was read as SIRT5 inh inactive, E-selectin induc inactive and DENV2 CPE inconclusive.
`C=CCC1C(=O)NC(=S)NC1=O` gave SIRT5 inh inactive and DENV2 CPE inactive.
Screening CCOC(=O)Cc1csc(NC(=O)c2c(O)c3ccccc3n(CCC(C)C)c2=O)n1 returned SIRT5 inh inactive, E-selectin induc inactive and DENV2 CPE inactive.
`O=C1NC(=O)C(=Cc2ccc(OCC(=O)N3CCOCC3)cc2)C(=O)N1` gave SIRT5 inh inactive and DENV2 CPE 64.
For O=C(Cc1ccccc1)N1CCN(Cc2ccccn2)CC1 the results were SIRT5 inh inactive.
Screening Cc1ccccc1N returned DENV2 CPE inactive.
Screening CN1C(=O)/C(=C\c2ccc(Br)s2)C(=O)NC1=S returned SIRT5 inh inactive and DENV2 CPE inactive.
c1ccc2nc(N3CCNCC3)ccc2c1 was read as SIRT5 inh inactive, E-selectin induc 70! and DENV2 CPE inactive.
`c1ccc(-c2[nH]c(-c3ccccc3)[n+](CC3CO3)c2-c2ccccc2)cc1` (stereo not given) gave E-selectin induc inactive.
Screening CNCCc1ccc(OC)c(OC)c1 returned DENV2 CPE 51.
For CC(Cc1ccccc1)NCCC(=O)NC(C)Cc1ccccc1 (stereo not given) the results were SIRT5 inh inactive and DENV2 CPE inactive.
Screening Cc1[nH]c2ccccc2c1C(=O)C(=O)N1CCC2(CC1)OCCO2 returned SIRT5 inh inactive, E-selectin induc inactive and DENV2 CPE inactive.
`CNS(=O)(=O)c1ccc(-c2ccc(C=C3C(=O)NC(=O)NC3=O)o2)cc1` gave DENV2 CPE inactive.
`Cc1ccc(N)c(C)c1` gave DENV2 CPE 82.
COc1ccc(CCn2c(O)c(C=Nc3ccc(NC(C)=O)cc3)c(=O)[nH]c2=O)cc1OC was read as SIRT5 inh inactive, E-selectin induc inactive and DENV2 CPE inactive.
Screening O=[N+]([O-])c1ccc(N2CCCC(C(F)(F)F)C2)c2ccncc12 (stereo not given) returned SIRT5 inh inactive and DENV2 CPE inactive.
Screening Cc1cc2c(C(C)C)c(O)c(O)c(C=O)c2c(O)c1-c1c(C)cc2c(C(C)C)c(O)c(O)c(C=O)c2c1O returned SIRT5 inh 25, E-selectin induc inactive and DENV2 CPE inactive.
O=C(N/N=C/c1c(O)n(Cc2ccco2)c(=O)[nH]c1=O)c1ccccc1O was read as SIRT5 inh 15, E-selectin induc inactive and DENV2 CPE inactive.
Screening CN(C)C(=S)SSC(=S)N(C)C returned SIRT5 inh inactive, E-selectin induc inactive and DENV2 CPE inactive.
O=c1[nH]c(=O)n(Cc2ccc(F)cc2)c(O)c1C=NCCCO was read as E-selectin induc inactive.
`COC(=O)Cn1cc(C=C2C(=O)N(C)C(=O)N(C)C2=O)c2ccccc21` gave SIRT5 inh inactive, E-selectin induc inactive and DENV2 CPE inconclusive.
CN(CCOc1ccc(C=C2C(=O)NC(=O)NC2=O)cc1)c1ccccn1 was read as SIRT5 inh inactive and DENV2 CPE inactive.
`CCc1ccccc1NC(=O)CN1CCN(C(=O)COc2ccccc2C#N)CC1` gave SIRT5 inh inactive and DENV2 CPE inactive.
For CCSC1=NN1c1cc(C)nc(N)n1 the results were SIRT5 inh inactive and DENV2 CPE inactive.
`CCN(CC)C(=O)c1ccc(NC(=O)c2c(C)noc2C)cc1` gave SIRT5 inh inactive and DENV2 CPE inactive.
For C#C[C@]1(O)CCC2C3CCC4=C/C(=N/OCC(=O)NC(C)C(=O)NC(CCSC)C(=O)O)CC[C@]4(C)C3CC[C@@]21C (stereo not given in full) the results were SIRT5 inh inactive, E-selectin induc inactive and DENV2 CPE inactive.
`C[N+](C)(C)CC#CCN1CCCC1=O` gave SIRT5 inh inactive, E-selectin induc inactive and DENV2 CPE inactive.
Screening Cc1cc(OCC(=O)N2CCC(C(=O)O)CC2)c2c3c(c(=O)oc2c1)CCCC3 returned DENV2 CPE inactive.
`O=C(c1ccc2c3c(cccc13)CC2)C1CCCN(Cc2ncc[nH]2)C1` (stereo not given) gave SIRT5 inh inactive and DENV2 CPE inactive.
For Nc1cnn(-c2ccccc2)c(=O)c1Cl the results were SIRT5 inh inactive and DENV2 CPE 30.
For CC(N)C(=O)OC(C)(C)Cc1ccc(Cl)cc1 (stereo not given) the results were SIRT5 inh inactive, E-selectin induc inactive and DENV2 CPE inactive.
Screening O=C(O)C(Br)Br returned DENV2 CPE 70.
CCc1ccc(NC(=O)C(C)OC(=O)c2c(C)nn(Cc3ccccc3)c2Cl)cc1 (stereo not given) was read as DENV2 CPE inactive.
Screening C=CCN1C(=S)N[C@@H]2c3ccccc3O[C@@]1(C)[C@@H]2C(=O)OCC returned SIRT5 inh inactive and DENV2 CPE inactive.
For Cc1ccc(S(=O)(=O)N2Cc3cc(N4CCOCC4)ccc3-n3nncc3C2)cc1 the results were SIRT5 inh inactive, E-selectin induc inactive and DENV2 CPE inactive.
For O=c1[nH]c(=O)n(Cc2ccc(F)cc2)c(O)c1/C=N/Nc1ccccc1 the results were SIRT5 inh inactive, E-selectin induc inactive and DENV2 CPE 34.
Screening CCCC(C)(COC(N)=O)COC(=O)NC(C)C (stereo not given) returned SIRT5 inh inactive, E-selectin induc inactive and DENV2 CPE inactive.
For Cc1ccc2c(c1)NP(=S)(Oc1ccccc1)N2 (stereo not given) the results were SIRT5 inh inactive, E-selectin induc inactive and DENV2 CPE inactive.
